Laboratory results: paper PMC3188443 (Biochemical pharmacology, 2010)
Ends that are not written are not given here.

Experiments:
[1] = target: T1, Stat3 (Mus musculus, UniProt P42227); assay: Surface Plasmon Resonance analysis of binding to immobilized His-tagged Stat3; set-up: species or system murine; settings: 0-5 μM peptide as analyte
How it was run: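 His-tagged Stat3 expressed in E. coli BL21(DE3), purified on a Ni-ion Sepharose column, and captured on a HisCap sensor chip by injecting 50 μg/ml protein. Analytes were unphosphorylated or phosphotyrosine gp-130 heptapeptides at 0-5 μM, passed over the chip. Running buffer was 1X PBS, 0.5% DMSO. Association and dissociation rate constants were fitted, and KD was taken as their ratio.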

[2] = target: T1, Stat3; format: binding, murine; settings: 150 nM His-Stat3, unlabeled peptide
[3] = target: His-tagged murine Stat3 protein (murine) (UniProt P42227); assay: fluorescence polarisation
[4] = target: His-tagged murine Stat3 protein (murine) (UniProt P42227); assay: SPR

Chain of His-tagged murine Stat3 protein (murine) (P42227 whole entry): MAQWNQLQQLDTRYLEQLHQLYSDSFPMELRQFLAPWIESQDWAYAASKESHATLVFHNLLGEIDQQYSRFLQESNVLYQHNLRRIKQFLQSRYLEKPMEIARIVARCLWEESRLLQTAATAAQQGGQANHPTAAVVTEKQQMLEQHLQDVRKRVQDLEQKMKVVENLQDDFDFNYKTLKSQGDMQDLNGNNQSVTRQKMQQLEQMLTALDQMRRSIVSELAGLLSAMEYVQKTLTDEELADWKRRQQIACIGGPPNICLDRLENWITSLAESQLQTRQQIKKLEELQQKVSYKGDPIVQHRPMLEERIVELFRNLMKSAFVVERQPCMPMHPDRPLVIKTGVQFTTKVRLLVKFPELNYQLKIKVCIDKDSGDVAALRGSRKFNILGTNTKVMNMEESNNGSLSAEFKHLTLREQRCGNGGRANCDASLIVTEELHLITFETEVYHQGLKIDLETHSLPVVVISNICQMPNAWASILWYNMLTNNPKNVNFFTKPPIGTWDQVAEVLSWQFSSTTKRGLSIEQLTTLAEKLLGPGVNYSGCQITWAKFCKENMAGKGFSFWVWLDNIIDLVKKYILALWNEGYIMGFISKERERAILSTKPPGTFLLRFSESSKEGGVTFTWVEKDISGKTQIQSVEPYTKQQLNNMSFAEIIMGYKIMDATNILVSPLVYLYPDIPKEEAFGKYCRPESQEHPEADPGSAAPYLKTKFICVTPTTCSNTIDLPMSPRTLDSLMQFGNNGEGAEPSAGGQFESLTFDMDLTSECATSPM
T1 sequence (P42227 whole entry): as above

binding to Stat3 (SPR) [1]	inhibition in the FP assay, in words [2]	IC50 [3] [nM]	Kd [4] [nM]	Substance
no significant binding	no evidence of inhibition	–	–	GYLPQTV-NH2
–	–	300	24	GpYLPQTV-NH2, high affinity Stat3-binding phosphoTyr peptide derived from the IL-6R subunit gp-130
